Data: ChEMBL document CHEMBL1152591, “Design, synthesis and structure-activity relationship of 2-(3',4',5'-trimethoxybenzoyl)-benzo[b]furan derivatives as a novel class of inhibitors of tubulin polymerization” (Bioorg Med Chem, 2009)

Columns and labels:
[1] = tested on: L1210; experiment: Cytotoxicity against mouse L1210 cells after 2 days; type: functional, cell-based; settings: L1210, 48 h
Procedure, shortened: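 Cells were incubated with the compounds at 37 °C for two days, then counted on a Coulter counter. IC50 is the concentration that inhibits cell proliferation by 50%.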

[2] = tested on: FM3A; experiment: Cytotoxicity against mouse FM3A0 cells after 2 days; type: functional, cell-based; settings: 48 h
[3] = Cytotoxicity against human Molt4/C8 cells after 2 days; settings: MOLT-4, 48 h
[4] = tested on: CCRF-CEM; experiment: Cytotoxicity against human CEM cells after 2 days; type: functional, cell-based; settings: 48 h
[5] = tested on: HeLa; experiment: Cytotoxicity against human HeLa cells after 2 days; type: functional, cell-based; settings: 48 h
[6] = Inhibition of bovine tubulin polymerization; parameters: species or system Bos taurus
Procedure, shortened: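 Purified bovine brain tubulin (10 μM) in glutamate buffer was preincubated with varying compound concentrations at 30 °C, then cooled to 0 °C. GTP was added and the mixture warmed to 30 °C in a recording spectrophotometer. Assembly was followed by turbidity.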

[7] = species: Bos taurus; experiment: Displacement of [3H]colchicine from bovine tubulin at 5 uM
Procedure, shortened: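 Reaction mixtures held 1 μM bovine brain tubulin, 5 μM [3H]colchicine and 5 μM test compound. Inhibition of radiolabelled colchicine binding to tubulin is expressed as percent inhibition.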

[8] = tested on: K562; experiment: Cell cycle arrest in human K562 cells assessed as accumulation at G1 phase at 530 nM after 24 hrs by flow cytometry; type: functional
Procedure, shortened: (§1)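 K562 leukaemia cells were cultured for 24 h with compound at one fixed concentration. DNA content per cell was measured by the standard propidium iodide procedure and flow cytometry. Proportions of cells in the sub-G0–G1 (apoptotic), G0–G1, S and G2–M peaks were compared with an untreated control.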

[9] = tested on: K562; experiment: Cell cycle arrest in human K562 cells assessed as accumulation at S phase at 530 nM after 24 hrs by flow cytometry; type: functional; procedure, shortened: as §1
[10] = tested on: K562; experiment: Cell cycle arrest in human K562 cells assessed as accumulation at G2 phase at 530 nM after 24 hrs by flow cytometry; type: functional; procedure, shortened: as §1
[11] = tested on: K562; experiment: Cell cycle arrest in human K562 cells assessed as accumulation at sub-G0/G1 phase at 530 nM after 24 hrs by flow cytometry; type: functional; procedure, shortened: as §1
[12] = tested on: K562; experiment: Cell cycle arrest in human K562 cells assessed as accumulation at G1 phase at 230 nM after 24 hrs by flow cytometry; type: functional; procedure, shortened: as §1
[13] = tested on: K562; experiment: Cell cycle arrest in human K562 cells assessed as accumulation at S phase at 230 nM after 24 hrs by flow cytometry; type: functional; procedure, shortened: as §1
[14] = tested on: K562; experiment: Cell cycle arrest in human K562 cells assessed as accumulation at G2 phase at 230 nM after 24 hrs by flow cytometry; type: functional; procedure, shortened: as §1
[15] = tested on: K562; experiment: Cell cycle arrest in human K562 cells assessed as accumulation at sub-G0/G1 phase at 230 nM after 24 hrs by flow cytometry; type: functional; procedure, shortened: as §1
[16] = tested on: K562; experiment: Cell cycle arrest in human K562 cells assessed as accumulation at G1 phase at 420 nM after 24 hrs by flow cytometry; type: functional
[17] = tested on: K562; experiment: Cell cycle arrest in human K562 cells assessed as accumulation at S phase at 420 nM after 24 hrs by flow cytometry; type: functional
[18] = tested on: K562; experiment: Cell cycle arrest in human K562 cells assessed as accumulation at G2 phase at 420 nM after 24 hrs by flow cytometry; type: functional
[19] = tested on: K562; experiment: Cell cycle arrest in human K562 cells assessed as accumulation at sub-G0/G1 phase at 420 nM after 24 hrs by flow cytometry; type: functional

Row | Activity [7] | Structure (SMILES) | IC50 [1] | IC50 [2] | IC50 [3] | IC50 [4] | IC50 [5] | further results
1 | – | COc1cc(C(=O)c2cc3cc(Br)ccc3o2)cc(OC)c1OC | > 10000 nM | > 10000 nM | > 10000 nM | > 10000 nM | > 10000 nM | –
2 | 85% | COc1cc(C(=O)c2oc3cccc(O)c3c2C)cc(OC)c1OC | 480 nM | 330 nM | 84 nM | 100 nM | 130 nM | IC50 [6]: 570 nM; Activity [8]: 8.52%; Activity [9]: 26.37%; Activity [10]: 65.12%; Activity [11]: 7.6%
3 | – | COc1cc(C(=O)c2cc3cc(C)ccc3o2)cc(OC)c1OC | 7100 nM | 8400 nM | 2500 nM | 7200 nM | > 10 nM | –
4 | – | COc1cc(C(=O)c2oc3cc(O)ccc3c2C)cc(OC)c1OC | > 10000 nM | > 10000 nM | 1300 nM | 4300 nM | 260 nM | –
5 | – | COc1cc2cc(C(=O)c3cc(OC)c(OC)c(OC)c3)oc2cc1OC | 1800 nM | 1200 nM | 770 nM | 1900 nM | 570 nM | –
6 | – | COc1cc(C(=O)c2cc3cc(Cl)ccc3o2)cc(OC)c1OC | > 10000 nM | > 10000 nM | > 10000 nM | > 10000 nM | > 10000 nM | –
7 | 99% | COc1ccc(/C=C\c2cc(OC)c(OC)c(OC)c2)cc1O | – | – | – | – | – | –
8 | – | COc1cc(C(=O)c2oc3ccccc3c2C)cc(OC)c1OC | 2100 nM | 2100 nM | 1300 nM | 2000 nM | 890 nM | –
9 | – | COc1cc(C(=O)c2cc3cccc(O)c3o2)cc(OC)c1OC | > 10000 nM | > 10000 nM | > 10000 nM | > 10000 nM | > 10000 nM | –
10 | – | COc1ccc2cc(C(O)c3cc(OC)c(OC)c(OC)c3)oc2c1 (centres undefined) | > 10000 nM | 7010 nM | 3000 nM | > 10000 nM | > 10000 nM | –
11 | 65% | COc1ccc2oc(C(=O)c3cc(OC)c(OC)c(OC)c3)c(C)c2c1 | 2300 nM | 4400 nM | 1900 nM | 400 nM | – | IC50 [6]: 1200 nM; Activity [12]: 1.44%; Activity [13]: 40.38%; Activity [14]: 58.18%; Activity [15]: 18.18%
12 | – | COc1ccc2cc(C(OC)c3cc(OC)c(OC)c(OC)c3)oc2c1 (centres undefined) | > 10000 nM | > 10000 nM | > 10000 nM | > 10000 nM | 4400 nM | –
13 | – | COc1ccc2cc(Cc3cc(OC)c(OC)c(OC)c3)oc2c1 | 2300 nM | 2600 nM | 770 nM | 1500 nM | 680 nM | –

Row | Structure (SMILES) | Activity [7] | IC50 [1] | IC50 [2] | IC50 [3] | IC50 [4] | IC50 [5] | further results
14 | COc1ccc2cc(C(=O)c3cc(OC)c(OC)c(OC)c3)oc2c1 | 79% | 90 nM | 100 nM | 59 nM | 70 nM | 110 nM | IC50 [6]: 700 nM; Activity [16]: 1.83%; Activity [17]: 39.06%; Activity [18]: 59.11%; Activity [19]: 16.36%
15 | COc1cc(C(=O)c2oc3cccc(OC)c3c2C)cc(OC)c1OC | 66% | 590 nM | 570 nM | 200 nM | 490 nM | 340 nM | IC50 [6]: 1800 nM; Activity [16]: 7.7%; Activity [17]: 42.1%; Activity [18]: 50.2%; Activity [19]: 21.24%
